ChEMBL document CHEMBL1649139, “A novel gene, erm(41), confers inducible macrolide resistance to clinical isolates of Mycobacterium abscessus but is absent from Mycobacterium chelonae” (2009)
≈ marks a conversion by molar mass, not a printed value.

Experiments:
Type in all cases: functional
[1] = system: Mycobacteroides abscessus; experiment: Antimicrobial activity against Mycobacterium abscessus isolate MAB30 at day 14 by broth microdilution method; settings: isolate MAB30, 336 h
Summary of the method: (§1)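 Clarithromycin MIC by CLSI-conforming broth microdilution. Before testing, cultures were preincubated for 3 days, either in medium alone or in clarithromycin or erythromycin (tested range 0.01–1 μg/ml). Preincubation ran for at least two generations, judged by turbidity increase. Plates were read on day 3 and on extended incubation at days 5 to 14.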

[2] = system: Mycobacteroides abscessus; experiment: Antimicrobial activity against Mycobacterium abscessus isolate MC719 at day 14 preincubated with 0.1 ug/ml for 3 days by broth microdilution method
Summary of the method: (§2)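 Clarithromycin MIC by broth microdilution following CLSI guidelines. Before testing, organisms were preincubated for 3 days in medium alone or in clarithromycin or erythromycin (0.01–1 μg/ml), long enough for at least two generations judged by turbidity increase. MICs were read on day 3 and again on extended incubation out to day 14.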

[3] = system: Mycobacteroides abscessus; experiment: Antimicrobial activity against Mycobacterium abscessus isolate MAB30 at day 7 preincubated with 0.1 ug/ml erythromycin for 3 days by broth microdilution method; summary of the method: as §1
[4] = system: Mycobacteroides abscessus; experiment: Antimicrobial activity against Mycobacterium abscessus isolate MC958 at day 7 preincubated with 0.1 ug/ml for 3 days by broth microdilution method
[5] = system: Mycobacteroides abscessus; experiment: Antimicrobial activity against Mycobacterium abscessus isolate MC1448 at day 3 preincubated with 0.1 ug/ml for 3 days by broth microdilution method; summary of the method: as §2
[6] = system: Mycolicibacterium smegmatis; experiment: Antimicrobial activity against Mycobacterium smegmatis transformed with erm allele Mycobacterium abscessus isolate MAB30 preincubated with 2 ug/ml erythromycin for 20 to 24 hrs by broth microdilution method
[7] = system: Mycobacteroides abscessus; experiment: Antimicrobial activity against Mycobacterium abscessus isolate MC879 at day 3 by broth microdilution method; settings: isolate MC879, 72 h
Summary of the method: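 Clarithromycin MIC by broth microdilution following CLSI guidelines. Organisms were preincubated […], for 3 days before the assay. This allowed at least two generations, judged by the rise in turbidity. The MIC was read at the stated day, with incubation extended from day 3 to as long as 14 days.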

[8] = system: Mycobacteroides abscessus; experiment: Antimicrobial activity against Mycobacterium abscessus isolate MAB30 at day 14 preincubated with 0.1 ug/ml for 3 days by broth microdilution method; summary of the method: as §1
[9] = system: Mycobacteroides abscessus; experiment: Antimicrobial activity against Mycobacterium abscessus isolate MC879 at day 14 preincubated with 0.1 ug/ml erythromycin for 3 days by broth microdilution method
Summary of the method: (§3)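 To test inducible resistance, cultures were preincubated for 3 days in clarithromycin or erythromycin, within 0.01–1 μg/ml. The period was set so cultures passed at least two generations, judged by turbidity increase. Clarithromycin MIC was then determined by CLSI-conforming broth microdilution and read on the stated day, from day 3 up to 14.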

[10] = system: Mycobacteroides abscessus; experiment: Antimicrobial activity against Mycobacterium abscessus isolate MC724 at day 5 preincubated with 0.1 ug/ml erythromycin for 3 days by broth microdilution method
Summary of the method: (§4)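 Clinical M. abscessus isolates were preincubated for 3 days, either in medium alone or in clarithromycin or erythromycin at 0.01 to 1 μg/ml, allowing at least two generations of growth judged by turbidity. The clarithromycin MIC was then determined by CLSI-conforming broth microdilution, with plates read on day 3 and on extended incubation (days 5 to 14).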

[11] = system: Mycobacteroides abscessus; experiment: Antimicrobial activity against Mycobacterium abscessus isolate MC720 at day 7 preincubated with 0.1 ug/ml erythromycin for 3 days by broth microdilution method; summary of the method: as §2
[12] = system: Mycolicibacterium smegmatis; experiment: Antimicrobial activity against Mycobacterium smegmatis transformed with erm allele Mycobacterium abscessus isolate MC719 by broth microdilution method
[13] = system: Mycobacteroides abscessus; experiment: Antimicrobial activity against Mycobacterium abscessus isolate MC1082 at day 9 preincubated with 0.1 ug/ml erythromycin for 3 days by broth microdilution method; summary of the method: as §1
[14] = system: Mycobacteroides abscessus; experiment: Antimicrobial activity against Mycobacterium abscessus isolate MC958 at day 14 preincubated with 0.1 ug/ml erythromycin for 3 days by broth microdilution method; summary of the method: as §3
[15] = system: Mycobacteroides abscessus; experiment: Antimicrobial activity against Mycobacterium abscessus isolate MC724 at day 9 preincubated with 0.1 ug/ml for 3 days by broth microdilution method; summary of the method: as §3
[16] = system: Mycobacteroides abscessus; experiment: Antimicrobial activity against Mycobacterium abscessus isolate MC1448 at day 3 preincubated with 0.1 ug/ml erythromycin for 3 days by broth microdilution method; summary of the method: as §2
[17] = system: Mycolicibacterium smegmatis; experiment: Antimicrobial activity against Mycobacterium smegmatis transformed with erm allele Mycobacterium abscessus isolate MC879-2 by broth microdilution method
[18] = system: Mycobacteroides abscessus; experiment: Antimicrobial activity against Mycobacterium abscessus isolate MC879 at day 7 preincubated with 0.1 ug/ml erythromycin for 3 days by broth microdilution method; summary of the method: as §3
[19] = system: Mycobacteroides abscessus; experiment: Antimicrobial activity against Mycobacterium abscessus isolate MC719 at day 5 preincubated with 0.1 ug/ml for 3 days by broth microdilution method; summary of the method: as §4
[20] = system: Mycobacteroides abscessus; experiment: Antimicrobial activity against Mycobacterium abscessus isolate MC879-2 at day 7 preincubated with 0.1 ug/ml erythromycin for 3 days by broth microdilution method
[21] = system: Mycobacteroides abscessus; experiment: Antimicrobial activity against Mycobacterium abscessus isolate MC879-2 at day 14 by broth microdilution method; settings: isolate MC879-2, 336 h
[22] = system: Mycobacteroides abscessus; experiment: Antimicrobial activity against Mycobacterium abscessus isolate MC1082 at day 5 preincubated with 0.1 ug/ml for 3 days by broth microdilution method; summary of the method: as §1
[23] = system: Mycobacteroides abscessus; experiment: Antimicrobial activity against Mycobacterium abscessus isolate MC958 at day 5 preincubated with 0.1 ug/ml erythromycin for 3 days by broth microdilution method; summary of the method: as §4
[24] = system: Mycobacteroides abscessus; experiment: Antimicrobial activity against Mycobacterium abscessus isolate MC1448 at day 9 preincubated with 0.1 ug/ml for 3 days by broth microdilution method; summary of the method: as §2
[25] = system: Mycobacteroides abscessus; experiment: Antimicrobial activity against Mycobacterium abscessus isolate MC1028 at day 3 preincubated with 0.1 ug/ml erythromycin for 3 days by broth microdilution method; summary of the method: as §1
[26] = system: Mycobacteroides abscessus; experiment: Antimicrobial activity against Mycobacterium abscessus isolate MC1028 at day 7 preincubated with 0.1 ug/ml erythromycin for 3 days by broth microdilution method; summary of the method: as §1
[27] = system: Mycobacteroides abscessus; experiment: Antimicrobial activity against Mycobacterium abscessus isolate MC724 at day 14 preincubated with 0.1 ug/ml erythromycin for 3 days by broth microdilution method; summary of the method: as §2
[28] = system: Mycobacteroides abscessus; experiment: Antimicrobial activity against Mycobacterium abscessus isolate MC1028 at day 5 preincubated with 0.1 ug/ml for 3 days by broth microdilution method; summary of the method: as §1
[29] = system: Mycobacteroides abscessus; experiment: Antimicrobial activity against Mycobacterium abscessus isolate MC723 at day 5 preincubated with 0.1 ug/ml for 3 days by broth microdilution method; summary of the method: as §4
[30] = system: Mycobacteroides abscessus; experiment: Antimicrobial activity against Mycobacterium abscessus isolate MAB30 at day 9 preincubated with 0.1 ug/ml for 3 days by broth microdilution method; summary of the method: as §1
[31] = system: Mycobacteroides abscessus; experiment: Antimicrobial activity against Mycobacterium abscessus isolate MC879-2 at day 5 by broth microdilution method; settings: isolate MC879-2, 120 h
[32] = system: Mycobacteroides abscessus; experiment: Antimicrobial activity against Mycobacterium abscessus isolate MC958 at day 7 preincubated with 0.1 ug/ml erythromycin for 3 days by broth microdilution method
[33] = system: Mycobacteroides abscessus; experiment: Antimicrobial activity against Mycobacterium abscessus isolate MAB30 at day 5 preincubated with 0.1 ug/ml erythromycin for 3 days by broth microdilution method; summary of the method: as §1
[34] = system: Mycobacteroides abscessus; experiment: Antimicrobial activity against Mycobacterium abscessus isolate MC1082 at day 14 preincubated with 0.1 ug/ml for 3 days by broth microdilution method; summary of the method: as §1
[35] = system: Mycobacteroides abscessus; experiment: Antimicrobial activity against Mycobacterium abscessus isolate MC719 at day 3 by broth microdilution method; settings: isolate MC719, 72 h; summary of the method: as §2

With `CC[C@H]1OC(=O)[C@H](C)[C@@H](O[C@H]2C[C@@](C)(OC)[C@@H](O)[C@H](C)O2)[C@H](C)[C@@H](O[C@@H]2O[C@H](C)C[C@H](N(C)C)[C@H]2O)[C@](C)(OC)C[C@@H](C)C(=O)[C@H](C)[C@@H](O)[C@]1(C)O` [CLARITHROMYCIN] the MIC [1] was no more than 0.5 µg/mL, the MIC [2] was greater than 32 µg/mL and the MIC [3] was no more than 0.5 µg/mL. The MIC [4] was greater than 32 µg/mL, the MIC [5] was greater than 32 µg/mL and the MIC [6] was no more than 0.5 µg/mL. For the same compound, the MIC [7] was no more than 0.5 µg/mL, the MIC [8] was no more than 0.5 µg/mL and the MIC [9] was greater than 32 µg/mL. It also gave an MIC [10] of 4 µg/mL, an MIC [11] greater than 32 µg/mL and an MIC [12] of 2 µg/mL (≈ 2.67 µM). It also gave an MIC [13] of no more than 0.5 µg/mL, an MIC [14] greater than 32 µg/mL and an MIC [15] greater than 32 µg/mL. For the same compound, the MIC [16] was greater than 32 µg/mL, the MIC [17] was 2 µg/mL (≈ 2.67 µM) and the MIC [18] was greater than 32 µg/mL. It also gave an MIC [19] of 4 µg/mL (≈ 5.35 µM), an MIC [20] greater than 32 µg/mL and an MIC [21] greater than 32 µg/mL. For the same compound, the MIC [22] was no more than 0.5 µg/mL, the MIC [23] was 4 µg/mL and the MIC [24] was greater than 32 µg/mL. For the same compound, the MIC [25] was no more than 0.5 µg/mL, the MIC [26] was no more than 0.5 µg/mL and the MIC [27] was greater than 32 µg/mL. The MIC [28] was no more than 0.5 µg/mL, the MIC [29] was 4 µg/mL (≈ 5.35 µM) and the MIC [30] was no more than 0.5 µg/mL. The MIC [31] was greater than 32 µg/mL, the MIC [32] was greater than 32 µg/mL and the MIC [33] was no more than 0.5 µg/mL. It also gave an MIC [34] of no more than 0.5 µg/mL and an MIC [35] of no more than 0.5 µg/mL.
